Reference: ChEMBL document CHEMBL4513216, “Probing the Open Global Health Chemical Diversity Library for Multistage-Active Starting Points for Next-Generation Antimalarials” (ACS Infect Dis, 2020)

Experiment: Toxicity liver stage against HepG2, at 10uM
Format: cell-based
Parameters: test concentration 10 uM, cell line HepG2-A16-CD81EGFP
Settings: human, HepG2-A16-CD81EGFP cells; read-out: INHIBITION
Procedure, shortened: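 Uninfected HepG2-A16-CD81EGFP cells, 3 × 10^3 per well, 1536-well, plated on prespotted compound at 10 μM final, parasite-free screening media added to match infected plates; puromycin 10 μM positive, DMSO 0.5% negative; run in parallel with 48 h PbLuc assay at 37 °C, 5% CO2; viability by CellTiter-Glo luminescence, normalized to controls.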

| SMILES | cytotoxicity at 10 µM |
| --- | --- |
| Cc1cccc(C2(CNC(=O)CCN3C(=O)CCC3=O)CCCC2)c1 | -7.59% |
| Cc1cc(C(=O)NC2CCN(c3ncccc3C#N)CC2)no1 | -7.25% |
| O=C(COC1CCCC1)NCCc1nc(-c2ccccn2)cs1 | 6.94% |
| O=C(Cn1nc2c(cc1=O)CCCC2)N[C@@H](Cc1ccccc1)C(=O)O | 3.17% |
| Cc1ccc(-c2nc(CN3CCOC(CN(C)C)C3)co2)cc1 (centres undefined) | -4.23% |
| C[S+]([O-])c1nncn1CC(=O)c1cccc(Cl)c1 (centres undefined) | -1.02% |
| COCC(=O)N1CCCC2(CCN(c3ccccc3)C2=O)C1 (centres undefined) | -74.3% |
| COc1cc(C(C)=O)ccc1SCC(=O)Nc1cc(C)n[nH]1 | 9.83% |
| O=C1NC2(CCN(CCO)CC2)CC1c1ccccc1 (centres undefined) | -3.83% |
| CCn1ncc2c1C(COC)CN(S(=O)(=O)N(C)C)C2 (centres undefined) | 12.5% |
| O=C(O)Cc1cccc(-n2ccnc2-c2ccc(Cl)s2)c1 | 0.185% |
| Cc1cc(C)c(CNC(=O)NC2CCOCC2)c(=O)[nH]1 | -7.05% |
| Cc1cc(N2CCC(CC(N)=O)CC2)nc(-c2ccncc2)n1 | -7.22% |
| FC(F)(F)CCc1ccnc(NC2CCOC2)n1 (centres undefined) | 16.4% |
| O=C(NCCCOCC1CCCO1)c1cccnc1N1CCOCC1 (centres undefined) | 3.68% |
| Cc1ccc(CN2C[C@@H]3C[C@H](C(=O)NCc4cccnc4)[C@H](C2)O3)cc1 | 2.5% |
| CC(C)n1cnc(-c2nc(C(=O)N3CCN(C)CC3)c3ccccn23)c1 | 8.88% |
| COc1ccccc1C1(CNc2cn[nH]c(=O)c2Cl)CCOCC1 | 0.152% |
| CCCOC(C)C(=O)NCc1cc2n(n1)CCCN(C1CCCCC1)C2 (centres undefined) | 2.5% |
| CCN(CC1CCCO1)C(=O)NCCNC(=O)c1ccccc1F (centres undefined) | 5.63% |
| CC(C(=O)N1CCCN(Cc2ccc(C#N)cc2)CC1)n1ccnc1 (centres undefined) | -10.9% |
| COc1ccc(NC(=O)c2ccc(-n3ncc(C#N)c3N)cc2)cn1 | -5.77% |

| SMILES | cytotoxicity at 10 µM |
| --- | --- |
| O=C(NCCN1CCNCC1)c1c(O)c2ccccc2[nH]c1=O | 21% |
| CN1[C@H](CN2CCCC2)C[C@@H]2CN(C(=O)Cc3cccs3)CC[C@@H]21 | 4.99% |
| COC(C)(C)c1noc(C2(C#N)CCCC2)n1 | -5.11% |
| COC(=O)NCC(=O)NCC(C)(C)c1cccc(C(F)(F)F)c1 | -3.36% |
| O=S(=O)(c1cccnc1)N1CCN(CC(O)c2cccs2)CC1 (centres undefined) | -4.21% |
| CN(CC1(O)CCCN(c2ccccn2)C1)C(=O)CCc1cccs1 (centres undefined) | -26.9% |
| CNc1cc(C2CN(C(=O)c3cscn3)CCO2)nc(C)n1 (centres undefined) | 9.49% |
| Cc1nc(NCC2CC2)nc2c1COCC21CCN(S(=O)(=O)C2CC2)C1 (centres undefined) | -84.8% |
| CCCS(=O)(=O)N1CCC(NC(=O)c2ccc(C)s2)CC1 | -11.4% |
| CN(Cc1cc2ccccc2o1)S(C)(=O)=O | 1.66% |
| Cc1ccccc1C(=O)N1CCN(c2ccc(-n3cncn3)nn2)CC1 | 50.8% |
| CC(C)CNC(=O)c1cc(C2CC2)nc2onc(C3CCNCC3)c12 | 10.8% |
| CCN(CC)C(=O)[C@@H]1C[C@@H](n2cc(-c3ccccn3)nn2)CN1 | 9.63% |
| CCc1cc(NCCc2cccnc2)n2nc(C)c(C)c2n1 | 2.12% |
| CCC(C)(C)NC(=O)CN1C=Nc2ccccc2S1(=O)=O | -4.47% |
| COCCN(C)C[C@@H]1CN(C(=O)c2sc3ccccc3c2C)C[C@@H]1CO | -7.13% |
| Cc1cc(-c2ccc(C(=O)O)cc2)nc(C2CCCN(C(C)C)C2)n1 (centres undefined) | 5.61% |
| COc1cccc(CN2CCC3(CCN(c4ncc(F)cn4)CC3)C2)c1 | -0.664% |
| Cc1noc(C2CCN(C(=O)c3ccc(C(F)(F)F)nc3)CC2)n1 | -6.16% |
| COc1cc(-c2cccc3c2OC(CN)C3)ccc1O (centres undefined) | -51.9% |
| Cc1cc(C(=O)N2CC[C@@]3(C[C@@H](NS(C)(=O)=O)CCO3)C2)no1 | -61.1% |
| CCCc1nc(CN(C)CC2CCN(CCO)CC2)no1 | 2.64% |

| SMILES | cytotoxicity at 10 µM |
| --- | --- |
| COc1ccc(C)c2c1N(C(=O)c1ccc3nnc(C)n3c1)CCC2 | 2.84% |
| COc1cc(CNCc2ccc(C(C)O)cc2)cc2c1OCO2 (centres undefined) | -9.78% |
| Cc1cc(N2CCN(C(=O)c3cc(Cl)c[nH]3)CC2)nc(C)n1 | -2.43% |
| Cc1cc(CN[C@@H](Cc2ccccc2)C(N)=O)c(C)s1 | -0.527% |
| CS(=O)(=O)N1C[C@@H](NC(=O)c2ccno2)[C@@H]2OCCC[C@@H]21 | -108% |
| CNC(=O)[C@H]1C[C@@H]2CN(C(=O)c3cncc(C)c3)C[C@@H]2N1C | -107% |
| CN1CCN(CC(C)(C)C)CC1CCO (centres undefined) | 1.88% |
| CCc1noc(CNc2cc3c(cc2Cl)OCCCO3)n1 | -1.98% |
| Cc1cc(C(=O)N2CCCN(Cc3cnn(C(C)C)c3)CC2)no1 | 0.243% |
| O=C(Nc1cc(C(F)(F)F)c[nH]c1=O)C1CCCCN1 (centres undefined) | -0.924% |
| CCCN1CCN(S(=O)(=O)c2ccccc2OC)[C@H]2CS(=O)(=O)C[C@H]21 | -3.56% |
| CCCn1ncnc1C(C)NC(=O)CC1CCN(C(C)C)CC1 (centres undefined) | -150% |
| c1cnc(NCc2nnn3c2CN(Cc2cccs2)CCC3)nc1 | 10.1% |
| CN(CCCc1ccc(C(F)(F)F)cc1)Cc1nccn1C | 9.05% |
| CCN1CCc2c(c(COC)nn2C)C1 | 5.09% |
| Cc1cnn(CC2CN(Cc3nc(-c4ccoc4)no3)CCO2)c1 (centres undefined) | -9.63% |
| CC1CN(C2CCN(Cc3nccn3CC(F)(F)F)CC2)CCO1 (centres undefined) | -1.32% |
| CC(=O)N1CC[C@H]2OCC[C@@]2(C(=O)NCc2ccco2)C1 | 0.253% |
| CCCN1CCCC2(CCN(Cc3cncn3C3CCCC3)C2)C1=O (centres undefined) | -13% |
| COc1nc2c(cc1C(=O)NCc1nc(CSC)no1)CCC2 | -11.7% |
| N[C@H]1CN(C(=O)Cc2ccc(CO)cc2)C[C@@H]1C1CC1 | -5.68% |
| O=C(COc1ccc(Cl)cc1)Nc1cnc(N2CCOCC2)nc1 | -8.18% |

| SMILES | cytotoxicity at 10 µM |
| --- | --- |
| N#Cc1cccc(S(=O)(=O)N2CCCCC2CCN2CCCC2)c1 (centres undefined) | -123% |
| Cc1ccc(-n2ccnc2-c2cn(C3CCNCC3)nn2)c(Cl)c1 | 3.07% |
| Cc1cc(C(=O)N2CCc3nc4sc(C)cc4c(=O)n3CC2)on1 | -16.2% |
| CCc1noc(C(C)N(C)Cc2cc(Br)ccc2OC)n1 (centres undefined) | -5.04% |
| O=C(CC1[C@H]2CN(Cc3ccsc3)C[C@@H]12)N1CCCC1 (some centres undefined) | -1.16% |
| NC(=O)CN1C[C@@H](c2ccccc2F)[C@@]2(CCCCC(=O)N2)C1 | 7.04% |
| Cc1ccc(N2CCC3(CN(CCO)CCC3(F)F)C2)nn1 (centres undefined) | 7.28% |
| O=C(Cc1ccsc1)N1C[C@@H]2OCCN(c3cnccn3)[C@@H]2C1 | 11.6% |
| CN(CC(N)=O)C(=O)c1cnc(-c2ccc(Cl)s2)s1 | -5.02% |
| Cc1cc(C)n(CC2CN(CCOc3cccc(C#N)c3)CCO2)n1 (centres undefined) | -10.9% |
| Cc1cc(C(=O)N2CCCN(Cc3nccn3C)CC2)no1 | 0.47% |
| CCc1cnc(C)nc1NCc1cnc2c(c1)CCC2 | 8.83% |
| O=C1CSCN1Cc1nc(-c2ccc(N3CCCCC3)cc2)no1 | -6.79% |
| COc1ccc(CNC(=O)CCc2c(C)noc2C)cc1F | -6.87% |
| COc1c(C2CCCN2C(=O)c2cnn(C)c2C2CC2)c(C)nn1C (centres undefined) | -2.43% |
| O=C(NCCN1CCCC1)c1cc2c(s1)CCN2C(=O)c1ccccc1 | 0.559% |
| CCC(O)CN1CCN(C(=O)Cc2nc(-c3ccco3)oc2C)CC1 (centres undefined) | -2.94% |
| CN1CC(c2ccccc2)C2(CCN(C(=O)c3cccn3C)CC2)C1=O (centres undefined) | 3.83% |
| O=C(c1ccoc1)N1CC[C@H]2[C@H]1CCN2CC1CC1 | 2.5% |
| Cc1ccc(CN2CCc3onc(C(=O)NCCN(C)C)c3C2)o1 | 5.9% |
| Cc1ncc(CN2CCCC(c3nc4ccccc4n3C(C)C)C2)s1 (centres undefined) | -24.9% |
| O=C(CN1CCC2(CC1)NC(=O)c1cc(Br)ccc1N2)NC1CC1 | 4.79% |

| SMILES | cytotoxicity at 10 µM |
| --- | --- |
| O=C(Nc1cccc(CNCc2csc(Br)c2)c1)C1CC1 | 7.97% |
| CN(C)C[C@@H]1CN(C(=O)c2cc(S(N)(=O)=O)ccc2F)C[C@@H]1CO | 4.83% |
| CN(Cc1cnn(C)c1)C(=O)c1ccnc(OC2CCC2)c1 | 3.82% |
| Cn1cc(C(=O)NC2CCN(Cc3ccn(C)c(=O)c3)CC2)cn1 | -16.7% |
| CC(NCCCn1ccnc1)c1ccc(N2CCCS2(=O)=O)cc1 (centres undefined) | -7.49% |
| CN1CC(Oc2ccccc2)=NC(SCC(=O)c2ccccc2)=N1 | -6.17% |
| COc1ccccc1-c1noc(CNc2ccc(F)cc2OCCO)n1 | -37.7% |
| O=C(C1CCC1)N1CCCC(c2ccnc(Nc3cnccn3)n2)C1 (centres undefined) | -22.7% |
| O=C(c1ccncc1)N1CCc2ncnc(C3CCOC3)c2CC1 (centres undefined) | -73.2% |
| CC[C@H]1COCCN1C(=O)c1cnc(C(C)C)nc1C | 8.51% |
| O=C([C@@H]1CCO[C@@H]2CCN(CC3CCOCC3)C[C@H]21)N1CCCO1 | 7.37% |
| Cc1cc(NC(=O)c2ccc(-n3ncc(C#N)c3N)cc2)n(C)n1 | -0.0414% |
| O=S1(=O)C[C@@H]2[C@H](C1)N(S(=O)(=O)N1CCCC1)CCN2Cc1ccccc1 | -2.59% |
| CCc1ncc(CN(C)C(=O)Nc2cccnc2N2CCCC2)s1 | -8.43% |
| O=C1CC2(CCCC2)CC(=O)N1Cc1nccs1 | 3.16% |
| O=C(NC(Cc1ccsc1)c1nccs1)C1CC1 (centres undefined) | -28.3% |
| Cc1nc(C)n(CC2CN(Cc3ccccc3OC(C)C)CCO2)n1 (centres undefined) | -0.248% |
| CN(C)C(=O)NCc1ncn2c1CN(S(C)(=O)=O)CCC2 | 11% |
| Cc1cnc(C)c(N2CCN(CCCc3ccncc3)CC2)n1 | -15.4% |
| Cc1csc(CNCC(C)c2nc3ccccc3o2)n1 (centres undefined) | -15.6% |
| Cc1cc(CC(=O)N2CCN(CC(C)C)[C@@H]3CS(=O)(=O)C[C@@H]32)ccc1F | -2.22% |
